Columns and labels:
P388 [1] = test: Optimal dose effective against P388 murine leukemia in mice; assay type: functional, Mus musculus
In short: (§1)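 P388 ascites cells (10⁶) were implanted in CDF₁ female mice. Six mice per dose were dosed on day 1 only; 10 controls received saline, and mitomycin C reference groups had six mice per dose. %T/C = MST treated/control × 100. The optimal dose gave the maximum %T/C. MED is the dose giving %T/C 125. TR = optimal dose/MED.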

P388 [2] = test: (Percentage) Maximum effect on life span of control group of mice for mytomycin C at its optimal dose; assay type: functional, Mus musculus
In short: (§2)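 CDF₁ female mice were implanted with 10⁶ P388 ascites cells and dosed on day 1 only, six mice per dose. There were 10 saline-injected controls, plus a six-mouse mitomycin C group per dose in each experiment. % T/C = median survival treated/control × 100 at optimal dose; MED is the dose giving % T/C 125; TR = optimal dose/MED.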

P388 [3] = test: (Percentage) Maximum effect on life span of mice against P388 murine leukemia when compared with control; assay type: functional, Mus musculus; in short: as §2
P388 [4] = test: Minimum effective dose (MED) against P388 murine leukemia in mice; assay type: functional; settings: Mus musculus, read-out: MED; in short: as §1
[5] = (§3) Therapeutic ratio of optimal dose to minimum effective dose(MED); assay type: ADME; settings: mouse; in short: as §1
L1210 [6] = test: Average change in weight between treated and control groups at 24 mg/kg in mice infected with L1210 leukemia cells; assay type: functional, Mus musculus
In short: (§4)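 BDF₁ female mice received 10⁶ L1210 ascites cells, then a single injection on day 1 in distilled water containing Tween 80, six mice per dose. The control group had 36 mice. Median survival time is in days; % T/C = MST treated/MST control × 100, with 125 taken as significant. Weight change is the average weight difference between treated and control groups.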

L1210 [7] = test: (§5) Average change in weight between treated and control groups at 3 mg/kg in mice infected with L1210 leukemia cells; assay type: functional, Mus musculus; in short: as §4
L1210 [8] = test: Median survival time against L1210 murine leukemia at 12 mg/kg in mice when compared with control; assay type: functional, Mus musculus; in short: as §4
L1210 [9] = test: Median survival time against L1210 murine leukemia at 24 mg/kg in mice when compared with control; assay type: functional, Mus musculus; in short: as §4
L1210 [10] = test: Median survival time against L1210 murine leukemia at 3 mg/kg in mice when compared with control; assay type: functional, Mus musculus; in short: as §4
L1210 [11] = test: Median survival time against L1210 murine leukemia at 6 mg/kg in mice when compared with control; assay type: functional, Mus musculus; in short: as §4
L1210 [12] = test: Average change in weight between treated and control groups at 6 mg/kg in mice infected with L1210 leukemia cells; assay type: functional, Mus musculus
In short: (§6)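 L1210 ascites cells (10⁶) were implanted into BDF₁ female mice. Six mice per dose received a single injection on day 1 in distilled water containing Tween 80; the control group had 36 mice. Survivors were counted on days 5 and 30. %T/C = MST (days) treated/control × 100, with 125 as significant. Weight change is the average weight difference between treated and control groups.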

L1210 [13] = test: Average change in weight between treated and control groups at 1.5 mg/kg in mice infected with L1210 leukemia cells; assay type: functional, Mus musculus; in short: as §6
L1210 [14] = test: (§7) Average change in weight between treated and control groups at 12 mg/kg in mice infected with L1210 leukemia cells; assay type: functional, Mus musculus; in short: as §4
L1210 [15] = test: Median survival time against L1210 murine leukemia at 1.5 mg/kg in mice when compared with control; assay type: functional, Mus musculus; in short: as §4
L1210 [16] = test: as §5; assay type: functional, Mus musculus; in short: as §6; remark: listed apart in the source
L1210 [17] = test: Median survival time against L1210 murine leukemia at 24 mg/kg in mice when compared with control; Toxic; assay type: functional, organism-based; set-up: dose 24 mg/kg; settings: Mus musculus; in short: as §6
[18] = as §3; assay type: ADME; settings: mouse, p388; in short: as §2
[19] = as §7; assay type: functional, Mus musculus; in short: as §6

Row | SMILES | Dose (P388 [1]) | T/C (P388 [2]) | T/C (P388 [3]) | minimal effective dose (P388 [4]) | selectivity ratio [5] | also measured
1 | COC1=C(C)C(=O)c2c(c(COC(N)=O)c3n2CCC3OC(C)=O)C1=O (centres undefined) | 6.4 mg/kg | 229% | 165% | 0.8 mg/kg | 8 | –
2 | COC1=C(C)C(=O)c2c(c(COC(N)=O)c3n2CCC3O)C1=O (centres undefined) | 6.4 mg/kg | 181% | 113% | – | – | –
3 | COC1=C(C)C(=O)c2c(c(COC(N)=O)c3n2CCC3OC(=O)C(C)(C)C)C1=O (centres undefined) | 51.2 mg/kg | 183% | 117% | – | – | –
4 | CC1=C(N2CC2)C(=O)c2c(COC(N)=O)c3n(c2C1=O)CCC3OC(N)=O (centres undefined) | 51.2 mg/kg | 183% | 144% | 0.8 mg/kg | 64 | Average weight change (L1210 [6]): -3.2 g; Average weight change (L1210 [7]): -1.1 g; T/C (L1210 [8]): 134%; T/C (L1210 [9]): 138%; T/C (L1210 [10]): 112%; T/C (L1210 [11]): 114%; Average weight change (L1210 [12]): -1.6 g; Average weight change (L1210 [13]): -0.6 g; Average weight change (L1210 [14]): -2.4 g; T/C (L1210 [15]): 108%
5 | COC(=O)OC1CCn2c3c(c(COC(N)=O)c21)C(=O)C(OC)=C(C)C3=O (centres undefined) | 3.2 mg/kg | 244% | 150% | 1.6 mg/kg | 2 | –
6 | COC1=C(C)C(=O)c2c(c(COC(N)=O)c3n2CCC3OC(N)=O)C1=O (centres undefined) | 6.4 mg/kg | 238% | 163% | 0.4 mg/kg | 16 | Average weight change (L1210 [6]): -5.1 g; Average weight change (L1210 [16]): -3.2 g; T/C (L1210 [8]): 122%; T/C (L1210 [17]): Toxic; T/C (L1210 [10]): 118%; T/C (L1210 [11]): 116%; Average weight change (L1210 [12]): -1.7 g; Average weight change (L1210 [13]): -1.4 g; Average weight change (L1210 [14]): -3.4 g; T/C (L1210 [15]): 114%
7 | COC1=C(C)C(=O)c2c(c(COC(N)=O)c3n2CCC3OC(=O)c2cccnc2)C1=O (centres undefined) | 6.4 mg/kg | 211% | 128% | 6.4 mg/kg | 1 | –
8 | COC1=C(C)C(=O)c2c(c(COC(N)=O)c3n2CCC3)C1=O | 51.2 mg/kg | 183% | 128% | 51.2 mg/kg | – | selectivity ratio [18]: 1
9 | COc1c(C)c(O)c2c(c1O)c(COC(N)=O)c1n2C[C@@H]2[C@H]1N2C (some centres undefined) | 12.8 mg/kg | 181% | 213% | 0.8 mg/kg | 16 | –
10 | CO[C@@]12[C@H](COC(N)=O)C3=C(C(=O)C(C)=C(N)C3=O)N1C[C@@H]1N[C@@H]12 [MITOMYCIN] | – | – | – | – | – | Average weight change [19]: -5.5 g; Average weight change (L1210 [7]): -2.4 g; T/C (L1210 [8]): 110%; T/C (L1210 [10]): 122%; T/C (L1210 [11]): 124%; Average weight change (L1210 [12]): -3.6 g; Average weight change (L1210 [13]): -1.2 g; T/C (L1210 [15]): 108%
11 | COC1=C(C)C(=O)c2c(c(COC(N)=O)c3n2CC/C3=N\O)C1=O | 6.4 mg/kg | 181% | 150% | 1.6 mg/kg | 4 | –
12 | CNC(=O)OC1CCn2c3c(c(CCl)c21)C(=O)C(OC)=C(C)C3=O (centres undefined) | 12.8 mg/kg | 222% | 139% | 12.8 mg/kg | 1 | –
13 | CNC(=O)OC1CCn2c3c(c(COC(N)=O)c21)C(=O)C(OC)=C(C)C3=O (centres undefined) | 6.4 mg/kg | 228% | 167% | 1.6 mg/kg | – | –
14 | COC1=C(C)C(=O)c2c(c(COC(N)=O)c3n2CCC3OC(=O)CCl)C1=O (centres undefined) | 6.4 mg/kg | 224% | 111% | – | – | –
15 | CC(=O)OC1CCn2c3c(c(COC(N)=O)c21)C(=O)C(N1CC1)=C(C)C3=O (centres undefined) | 6.4 mg/kg | 224% | 122% | – | – | –
